We go through 38 compounds from ChEMBL document CHEMBL4725418, “Design, Synthesis, and Structure-Activity Relationship Studies of Dual Inhibitors of Soluble Epoxide Hydrolase and 5-Lipoxygenase” (J Med Chem, 2020).

Series [1] deals with T1, Bifunctional epoxide hydrolase 2 (Homo sapiens, UniProt P34913).
T1 sequence (P34913 whole entry): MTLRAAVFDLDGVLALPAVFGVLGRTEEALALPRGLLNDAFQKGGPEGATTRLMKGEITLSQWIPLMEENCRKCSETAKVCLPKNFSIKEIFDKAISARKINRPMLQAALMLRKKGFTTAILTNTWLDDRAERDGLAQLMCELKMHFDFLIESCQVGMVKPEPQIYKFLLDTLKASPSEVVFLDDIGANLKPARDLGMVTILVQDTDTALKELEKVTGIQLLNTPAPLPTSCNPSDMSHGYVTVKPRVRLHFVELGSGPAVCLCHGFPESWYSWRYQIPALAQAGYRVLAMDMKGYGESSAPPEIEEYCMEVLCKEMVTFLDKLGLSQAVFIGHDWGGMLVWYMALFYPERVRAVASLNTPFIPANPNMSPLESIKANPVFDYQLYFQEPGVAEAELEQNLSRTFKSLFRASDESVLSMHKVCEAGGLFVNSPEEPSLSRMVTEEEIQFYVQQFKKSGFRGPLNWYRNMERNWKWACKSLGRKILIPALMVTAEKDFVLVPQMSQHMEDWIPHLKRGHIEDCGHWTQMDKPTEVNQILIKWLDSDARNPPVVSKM
In words: Inhibition of human sEH (1 to 555 residues) expressed in Escherichia coli BL21-(DE3) using PHOME substrate incubated for 30 to 45 mins by fluorescence based assay.

For series [2], the target named is T2, Polyunsaturated fatty acid 5-lipoxygenase (Homo sapiens, UniProt P09917).
T2 sequence (P09917 whole entry): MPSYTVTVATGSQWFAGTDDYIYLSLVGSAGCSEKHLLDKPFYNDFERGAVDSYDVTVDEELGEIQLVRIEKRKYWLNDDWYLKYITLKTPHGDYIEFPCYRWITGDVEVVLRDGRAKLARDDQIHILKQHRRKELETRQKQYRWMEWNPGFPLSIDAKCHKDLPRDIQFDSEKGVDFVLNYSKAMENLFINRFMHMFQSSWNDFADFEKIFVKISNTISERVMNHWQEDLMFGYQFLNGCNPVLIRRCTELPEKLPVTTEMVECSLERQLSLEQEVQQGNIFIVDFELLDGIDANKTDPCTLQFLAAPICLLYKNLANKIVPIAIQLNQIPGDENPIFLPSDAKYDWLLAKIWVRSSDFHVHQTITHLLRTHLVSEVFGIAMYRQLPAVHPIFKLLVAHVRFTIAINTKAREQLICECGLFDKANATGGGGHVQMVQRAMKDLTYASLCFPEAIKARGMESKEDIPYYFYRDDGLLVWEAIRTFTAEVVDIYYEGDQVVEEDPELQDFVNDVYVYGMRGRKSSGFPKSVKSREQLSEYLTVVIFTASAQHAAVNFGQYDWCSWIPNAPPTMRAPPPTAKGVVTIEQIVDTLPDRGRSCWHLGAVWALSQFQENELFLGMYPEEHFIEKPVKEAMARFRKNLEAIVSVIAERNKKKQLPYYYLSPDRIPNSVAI
In words: Inhibition of 5-LOX (unknown origin) expressed in Escherichia coli BL21-(DE3) pre-incubated for 15 mins before AA substrate addition and measured after 10 mins by HPLC/UV assay. In outline: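 Recombinant 5-LOX activity measured with arachidonic acid as substrate; product formation monitored by HPLC. IC50 from at least three independent determinations (n ≥ 3), reported with 95% confidence interval.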

A short description of series [3]: Metabolic stability in rat liver microsomes assessed as compound remaining after 60 mins. It counts as ADME, Microsome. The following applies: read-out: Stabilty. In a few lines:
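Compound incubated with rat liver microsomes for 60 min; percent parent compound remaining determined; n ≥ 3.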

A short description of series [4]: Solubility in pH 7.4 DPBS buffer. Format: physicochemical.
Series [5] concerns HepG2. In words: Cytotoxicity in human HepG2 cells assessed as effect on cell viability up to 25 uM incubated for 48 hrs by CellTiter-Glo luminescent cell viability assay. It counts as cell-based. The conditions noted are these: hepg2, 48 h. In outline:
(§1)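 Cell viability measured by CellTiter-Glo luminescence, quantifying ATP as an indicator of viable cells.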

Series [6] deals with HepG2. In words: Cytotoxicity in human HepG2 cells assessed as reduction in on cell viability at 7 uM incubated for 48 hrs by CellTiter-Glo luminescent cell viability assay. The conditions noted are these: hepg2, 48 h. It counts as cell-based. In outline: as §1
Background: In ATP-based viability assays light output follows the ATP content of the culture.

Series [7] deals with Mus musculus. The series can be described thus: Anti-fibrotic activity in C57BL/6 mouse model of unilateral ureter obstruction-induced kidney inflammation and fibrosis assessed as inhibition of tubulo-interstitial fibrosis by measuring reduced fibrillar collagen at 3 mg/kg, ip dosed daily for 7 days by Sirius red staining method. Format: functional, organism-based. The following applies: time 7.0 day. In a few lines:
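Mice with unilateral ureter obstruction to induce kidney inflammation and fibrosis, given compound or vehicle intraperitoneally. Ligated (UUO) and contralateral kidneys taken at day 7. Fibrosis read by AZAN and Sirius Red staining, with Sirius Red imaged under bright and polarized light. Macrophages detected by F4/80 staining, quantified as positive area. Col1a1, FN1, TNFα and Ccl2 mRNA measured in whole-kidney homogenates by real-time qRT-PCR normalized to GAPDH.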

pIC50: −log10 of the molar value. Values after ≈ are worked out from the molar mass of the structure shown. Active and inactive are the calls of the source. The calls are words filed in the database; no cut-off is given here.

Take `C[C@H](C#Cc1cccc(C(=O)NCCC(c2ccccc2)c2ccc(S(N)(=O)=O)cc2)c1)N(O)C(N)=O` (stereo partly drawn): the pIC50 (as a rule, the negative decadic logarithm of the IC50, by convention in mol/L) is 8.62 in series [1] and 6.00 in series [2].

Regarding `CC(C#Cc1ccc(C(=O)NCc2ccccc2C(F)(F)F)o1)N(O)C(N)=O` (stereo not drawn), the pIC50 was 6.22 in series [1] and 5.40 in series [2].

For the compound `CC(C#Cc1cccc(C(=O)NCc2ccc(Cl)cc2Cl)c1)N(O)C(N)=O` (stereo not drawn), the pIC50 was 7.40 in series [1] and 6.22 in series [2].

For `CC(C#Cc1cccc(C(=O)NCc2cccc(F)c2)c1)N(O)C(N)=O` (stereo not drawn), the pIC50 in series [1] was 5.05; in series [2], 5.40.

With `Cc1ccc(C(=O)NCc2ccccc2C(F)(F)F)cc1C#CC(C)N(O)C(N)=O` (stereo not drawn), the pIC50 was 5.51 in series [1] and 5.77 in series [2].

As to `CC(C#Cc1cccc(C(=O)NCCC(c2ccccc2)c2ccc(Cl)cc2)c1)N(O)C(N)=O` (stereo not drawn), the results for the pIC50 in series [1] and in series [2] were 8.70 and 6.92, respectively.

Compound `CNc1nc(C)nc(N2CCC(C(=O)NCc3ccccc3OC(F)(F)F)CC2)n1` showed a pIC50 in series [1] of 9.00.

In the case of `CC(C#Cc1cccc(C(=O)NCCC(c2ccccc2)c2ccc(C(F)(F)F)cc2)c1)N(O)C(N)=O` (stereo not drawn), the pIC50 was 8.57 in series [1] and 6.82 in series [2].

The compound `CNc1nc(C)nc(N2CCC(C(=O)NCc3ccc(F)cc3C(F)(F)F)CC2)n1` had a pIC50 in series [1] of 8.52.

As for `CC(C#Cc1cccc(C(=O)NCCC(c2ccccc2)c2ccc(OC(F)(F)F)cc2)c1)N(O)C(N)=O` (stereo not drawn), the negative logarithm of the IC50 (pIC50) is 8.15 in series [1] and 6.96 in series [2].

Consider `NC(=O)N(O)CC#Cc1cccc(C(=O)NCc2ccccc2C(F)(F)F)c1`, for which the values for the pIC50 in series [1] and in series [2] were 7.30 and 5.40, respectively.

As to `CCC(C#Cc1cccc(C(=O)NCc2ccccc2C(F)(F)F)c1)N(O)C(N)=O` (stereo not drawn), the pIC50 was 7.66 in series [1] and 6.30 in series [2].

As to `CC(C)CC(C#Cc1cccc(C(=O)NCc2ccccc2C(F)(F)F)c1)N(O)C(N)=O` (stereo not drawn), the negative logarithm of the IC50 (pIC50) in series [1] is 8.30; in series [2] it was 6.22.

In the case of `CC(C#Cc1cccc(C(=O)NCc2ccc(F)cc2C(F)(F)F)c1)N(O)C(N)=O` (stereo not drawn), the pIC50 was 7.54 in series [1] and 5.89 in series [2].

With `CC(C#Cc1cccc(C(=O)NCCc2ccc(F)cc2)c1)N(O)C(N)=O` (stereo not drawn), the negative logarithm of the IC50 (pIC50) was 5.92 in series [1] and 5.51 in series [2].

As to `CC(C#Cc1cccc(C(=O)NCCC(c2ccccc2)c2ccccc2)c1)N(O)C(N)=O` (stereo not drawn), the pIC50 in series [1] was 8.70; in series [2], 6.52. For the same compound, the remaining at 1 h in series [3] is 27%. The solubility (usually how much of the substance goes into solution per volume) in series [4] is 3 µM (≈ 1.32 µg/mL).

For `C[C@H](C#Cc1cccc(C(=O)NCC[C@H](c2ccc(F)cc2)c2ccc(C(F)(F)F)cc2)c1)N(O)C(N)=O`, the values for the pIC50 in series [1] and in series [2] were 8.52 and 6.64, respectively.

For `CC(C#Cc1cccc(C(=O)NCc2ccccc2C(F)(F)F)c1)N(O)C(N)=O` (stereo not drawn), the values for the pIC50 in series [1] and in series [2] were 7.05 and 6.15, respectively.

For the compound `CC(C#Cc1cncc(C(=O)NCc2ccccc2C(F)(F)F)c1)N(O)C(N)=O` (stereo not drawn), the negative logarithm of the IC50 (pIC50) in series [1] is 6.30; in series [2], 5.00.

With `C[C@H](C#Cc1cccc(C(=O)NCCC(c2ccc(F)cc2)c2ccc(C(F)(F)F)cc2)c1)N(O)C(N)=O` (stereo partly drawn), the pIC50 in series [1] is 8.80; in series [2], 6.66. Further, the Activity result in series [5] is “Non-Toxic”; in series [6], “Toxic”. Further, the remaining at 1 h in series [3] stood at 66%. Besides, the solubility in series [4] is 3 µM (≈ 1.58 µg/mL). Further, in series [7], the outcome was inactive.

For the compound `CC(C#Cc1cccc(C(=O)NCCc2c[nH]c3ccccc23)c1)N(O)C(N)=O` (stereo not drawn), the pIC50 was 5.51 in series [1] and 5.77 in series [2].

On to `CC(C#Cc1cccc(C(=O)NCc2ccccc2OC(F)(F)F)c1)N(O)C(N)=O` (stereo not drawn), for which the negative logarithm of the IC50 (pIC50) is 7.80 in series [1] and 6.00 in series [2].

Turning to `C[C@@H](C#Cc1cccc(C(=O)NCc2ccccc2C(F)(F)F)c1)N(O)C(N)=O`, the pIC50 in series [1] was 7.22; in series [2] it was 6.15.

`CC(C#Cc1ccc(C(=O)NCc2ccccc2C(F)(F)F)cc1)N(O)C(N)=O` (stereo not drawn): the values for the pIC50 in series [1] and in series [2] were 5.59 and 6.00, respectively.

For `COc1ccc(CNC(=O)c2cccc(C#CC(C)N(O)C(N)=O)c2)c(C(F)(F)F)c1` (stereo not drawn), the pIC50 in series [1] was 8.40; in series [2] it was 5.77.

Consider `C[C@H](C#Cc1cccc(C(=O)NCC[C@@H](c2ccc(F)cc2)c2ccc(C(F)(F)F)cc2)c1)N(O)C(N)=O`, for which the pIC50 in series [1] is 8.52; in series [2], 6.80.

On to `CC(C)C(C#Cc1cccc(C(=O)NCc2ccccc2C(F)(F)F)c1)N(O)C(N)=O` (stereo not drawn), for which the pIC50 was 7.96 in series [1] and 6.30 in series [2].

Regarding `C[C@H](C#Cc1cccc(C(=O)NCCC(c2ccc(F)cc2)c2ccc(OC(F)(F)F)cc2)c1)N(O)C(N)=O` (stereo partly drawn), the values for the pIC50 in series [1] and in series [2] were 8.62 and 6.59, respectively. The remaining at 1 h in series [3] turned out to be 43%. For the same compound, in series [4], the concentration in solution (solubility) was 10 µM (≈ 5.44 µg/mL).

Take `CCCC(C#Cc1cccc(C(=O)NCc2ccccc2C(F)(F)F)c1)N(O)C(N)=O` (stereo not drawn): the negative logarithm of the IC50 (pIC50) in series [1] is 7.92; in series [2], 6.52.

As for `CS(=O)(=O)c1ccc(C(CCNC(=O)c2ccc(C#N)nc2)c2ccc(F)cc2)cc1` (stereo not drawn), the pIC50 in series [1] was 8.22.

Regarding `C[C@H](C#Cc1cccc(C(=O)NCc2ccccc2C(F)(F)F)c1)N(O)C(N)=O`, the pIC50 in series [1] was 7.22; in series [2], 6.22.

As to `O=C(Cc1ccc(Oc2nc3ccccc3s2)cc1F)NCCc1ccc(F)cc1`, the pIC50 in series [1] is 6.89.

As for `C[C@H](C#Cc1ccc(Cc2ccc(F)cc2)s1)N(O)C(N)=O` [ATRELEUTON], the values for the pIC50 in series [1] and in series [2] were 5.57 and 7.05, respectively. Further, the solubility in series [4] was 30 µM (≈ 9.55 µg/mL).

Regarding `C[C@H](C#Cc1cccc(C(=O)NCCC(c2ccccc2)c2ccc(Cl)c(Cl)c2)c1)N(O)C(N)=O` (stereo partly drawn), the results for the pIC50 in series [1] and in series [2] were 8.68 and 7.02, respectively.

In the case of `C[C@H](C#Cc1cccc(C(=O)NCCC(c2ccccc2)c2ccc(NS(C)(=O)=O)cc2)c1)N(O)C(N)=O` (stereo partly drawn), the pIC50 in series [1] is 8.52; in series [2], 6.05.

For `C[C@H](C#Cc1cccc(C(=O)NCCN(c2ccccc2)c2ccccc2)c1)N(O)C(N)=O`, the pIC50 in series [1] was 8.30; in series [2] it was 6.96. Further, the remaining at 1 h in series [3] stood at 17%. Also, the concentration in solution in series [4] (solubility) was 3 µM (≈ 1.33 µg/mL).

For the compound `CC(C#Cc1cccc(C(=O)NCCC(c2ccccc2)c2ccc(F)cc2)c1)N(O)C(N)=O` (stereo not drawn), the results for the pIC50 in series [1] and in series [2] were 8.70 and 6.80, respectively.

With `CNc1nc(C)nc(N2CCC(C(=O)NCc3ccccc3C(F)(F)F)CC2)n1`, in series [1], the pIC50 is 8.52.
